Results from ChEMBL document CHEMBL5712078, “BRD9 Inhibition, Alone or in Combination with Cytostatic Compounds as a Therapeutic Approach in Rhabdoid Tumors” (Int J Mol Sci, 2017).
pIC50: −log10 of the molar value. The source made the active and inactive calls. The calls are words filed in the database; no cut-off is given here.

What was measured:
G-401 [1] = assay: Induction of cell cycle arrest in human G-401 cells assessed as accumulation of cells at G1 phase at 10 uM incubated for 72 hrs by flow cytometry analysis (Rvb =46.7+/-1.9 %); assay type: functional
In short: (§1)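 72 h DAPI flow-cytometry cell-cycle assay. Chla266 in IMDM/20% FBS seeded at 30,000 cells/mL; G401 in DMEM/10% FBS at 10,000 cells/mL; 1 mL/well, 37 °C, 5% CO2. Next day the medium was replaced with inhibitor at final 0, 5, 10 or 20 µM. Cells were harvested, PBS-washed, and the G1 percentage was read. n ≥ 3, mean ± SD, one-way ANOVA vs control.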

CHLA-266 [2] = assay: Induction of apoptosis in human CHLA-266 cells assessed as necrotic cells at 5 uM incubated for 72 hrs by flow cytometry analysis (Rvb= 5.0+/-0.3 %)
BT-12 [3] = assay: Anti-proliferative activity against human BT-12 cells assessed as inhibition cell growth incubated for 72 hrs in presence of doxorubicin by MTT-based Chou-Talalay method; assay type: functional; conditions: BT-12, 72 h
In short: (§2)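 Combination MTT assay. I-BRD9 and carboplatin, doxorubicin or vincristine were given together at a fixed 10:1 ratio, with cytostatics 0.0001–10 µM final, added 24 h after seeding. MTT read-out at 570/630 nm after 3 h formazan solubilisation. Combination index from the Chou–Talalay median-effect method: CI <1 synergism, CI >1 antagonism. n ≥3.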

CHLA-266 [4] = assay: Induction of apoptosis in human CHLA-266 cells assessed as necrotic cells incubated for 72 hrs by flow cytometry analysis; assay type: functional, cell-based; conditions: dose 5-20 µM
In short: (§3)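 Annexin V/PI flow assay. G401 at 10,000 cells/mL and BT12 or Chla266 at 30,000 cells/mL were seeded in 12-well plates. Next day medium was replaced with medium holding I-BRD9 or BI-9564 at 0, 5, 10 or 20 µM final for 72 h. Cells were washed in PBS, stained with FITC-Annexin V and propidium iodide for 15 min in the dark at room temperature, then read by flow cytometry. Percentage of dead cells, n ≥3, mean ± SD, one-way ANOVA versus control.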

G-401 [5] = assay: Induction of apoptosis in human G-401 cells assessed as necrotic cells at 5 uM incubated for 72 hrs by flow cytometry analysis (Rvb= 5.7+/-1.9 %); assay type: functional; in short: as §3
G-401 [6] = assay: Synergistic cytotoxicity against human G-401 cells assessed as combination index incubated for 72 hrs in presence of doxorubicin by MTT-based Chou-Talalay method; assay type: functional
In short: (§4)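 MTT combination assay. BT12 in IMDM/20% FBS at 5000 cells/well; G401 in DMEM/10% FBS. Drugs added 24 h after seeding, with I-BRD9 and cytostatic at a fixed 10:1 ratio (final ranges 0.001–100 µM and 0.0001–10 µM). After 72 h: MTT for 3 h, dissolved in isopropanol/0.04 N HCl, read at 570/630 nm. Technical triplicates, ≥3 independent runs; combination index by Chou–Talalay median-effect analysis.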

BT-12 [7] = assay: Induction of cell cycle arrest in human BT-12 cells assessed as accumulation of cells at G1 phase incubated for 72 hrs by flow cytometry analysis; assay type: functional, cell-based; conditions: dose 5-20 µM
In short: (§5)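 Cell cycle. Seeding and 72 h treatment as for the apoptosis assay, with I-BRD9 or BI-9564 at 0, 5, 10 or 20 µM final. A 100 µL cell suspension was stained with DAPI and read by flow cytometry. Percentage of cells in G1, n ≥3, mean ± SD, one-way ANOVA versus control.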

BT-12 [8] = assay: Induction of cell cycle arrest in human BT-12 cells assessed as accumulation of cells at G1 phase at 10 uM incubated for 72 hrs by flow cytometry analysis (reference value: 69+/-1.9%); assay type: functional; in short: as §5
G-401 [9] = assay: Synergistic cytotoxicity against human G-401 cells assessed as combination index incubated for 72 hrs in presence of carboplatin by MTT-based Chou-Talalay method; assay type: functional; in short: as §4
G-401 [10] = assay: Induction of cell cycle arrest in human G-401 cells assessed as accumulation of cells at G1 phase at 20 uM incubated for 72 hrs by flow cytometry analysis (reference value: 51.7+/-2%); assay type: functional; in short: as §1
CHLA-266 [11] = assay: Induction of cell cycle arrest in human CHLA-266 cells assessed as accumulation of cells at G1 phase incubated for 72 hrs by flow cytometry analysis; assay type: functional, cell-based; conditions: dose 5-20 µM; in short: as §1
CHLA-266 [12] = assay: Anti-proliferative activity against human CHLA-266 cells assessed as cell viability incubated for 144 hrs by MTT assay; assay type: functional, cell-based; conditions: CHLA-266, 144 h
In short: (§6)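 MTT proliferation assay. Cells were seeded at 3000 (BT16, KD, G401) or 5000 (BT12, Chla266) cells per well and drug was added after 24 h, final 0.001–100 µM. Read at 72 or 144 h; 144 h wells got fresh medium and drug on day 3. MTT for 3 h, formazan dissolved in isopropanol/0.04 N HCl, absorbance at 570/630 nm. Technical triplicates, ≥3 independent runs, IC50 derived.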

CHLA-266 [13] = assay: Cytotoxicity against human CHLA-266 cells assessed as change in cell viability at 5 to 20 uM treated for 72 hrs; assay type: functional, cell-based; conditions: dose 5-20 µM; in short: as §3
BT-12 [14] = assay: Induction of cell cycle arrest in human BT-12 cells assessed as accumulation of cells at G1 phase at 5 uM incubated for 72 hrs by flow cytometry analysis (Rvb =69+/-1.9%); assay type: functional; in short: as §5
BT-12 [15] = assay: Induction of apoptosis in human BT-12 cells assessed as necrotic cells incubated for 72 hrs by flow cytometry analysis; assay type: functional, cell-based; conditions: dose 5-20 µM; in short: as §3
CHLA-266 [16] = assay: Induction of cell cycle arrest in human CHLA-266 cells assessed as accumulation of cells at G1 phase at 20 uM incubated for 72 hrs by flow cytometry analysis (reference value: 74.2+/-3.6%); assay type: functional; in short: as §5
BT-12 [17] = assay: Induction of cell cycle arrest in human BT-12 cells assessed as accumulation of cells at G1 phase at 20 uM incubated for 72 hrs by flow cytometry analysis (reference value: 69+/-1.9%); assay type: functional; in short: as §5
BT-12 [18] = assay: Synergistic cytotoxicity against human BT-12 cells assessed as combination index incubated for 72 hrs in presence of carboplatin by MTT-based Chou-Talalay method; assay type: functional; in short: as §4
G-401 [19] = assay: Anti-proliferative activity against human G-401 cells assessed as inhibition cell growth incubated for 72 hrs in presence of doxorubicin by MTT-based Chou-Talalay method; assay type: functional; conditions: G-401, 72 h; in short: as §2
BT-12 [20] = assay: Anti-proliferative activity against human BT-12 cells assessed as cell viability incubated for 144 hrs by MTT assay; assay type: functional, cell-based; conditions: BT-12, 144 h; in short: as §6
G-401 [21] = assay: Anti-proliferative activity against human G-401 cells assessed as cell viability incubated for 144 hrs by MTT assay; assay type: functional, cell-based; conditions: G-401, 144 h; in short: as §6
BT-12 [22] = assay: Induction of apoptosis in human BT-12 cells assessed as necrotic cells at 20 uM incubated for 72 hrs by flow cytometry analysis (Rvb= 9.1+/-2.8 %); assay type: functional; in short: as §3
G-401 [23] = assay: Anti-proliferative activity against human G-401 cells assessed as cell viability incubated for 72 hrs by MTT assay; assay type: functional, cell-based; conditions: G-401, 72 h; in short: as §6
BT-12 [24] = assay: Synergistic cytotoxicity against human BT-12 cells assessed as combination index incubated for 72 hrs in presence of vincristine by MTT-based Chou-Talalay method; assay type: functional; in short: as §4
BT-12 [25] = assay: Synergistic cytotoxicity against human BT-12 cells assessed as combination index incubated for 72 hrs in presence of doxorubicin by MTT-based Chou-Talalay method; assay type: functional; in short: as §4

With `CCn1cc(-c2cccc(C(F)(F)F)c2)c2sc(C(=N)NC3CCS(=O)(=O)CC3)cc2c1=O` the Activity (G-401 [1]) was 67.1%, the Activity (CHLA-266 [2]) was 7.7% and the pIC50 (BT-12 [3]) was 6.03. The Activity (CHLA-266 [4]) was “Dose-Dependent Effect”, the Activity (G-401 [5]) was 7.7% and the CI (G-401 [6]) was 1.2. For the same compound, the Activity (BT-12 [7]) was “Dose-Dependent Effect”, the Activity (BT-12 [8]) was 80.1% and the CI (G-401 [9]) was 0.37. The Activity (G-401 [10]) was 65.5%, the Activity (CHLA-266 [11]) was “Dose-Dependent Effect” and the pIC50 (CHLA-266 [12]) was 4.61. For the same compound, the Activity (CHLA-266 [13]) was “Active”, the Activity (BT-12 [14]) was 75% and the Activity (BT-12 [15]) was “Dose-Dependent Effect”. The Activity (CHLA-266 [16]) was 89.3%, the Activity (BT-12 [17]) was 85.6% and the CI (BT-12 [18]) was 1.01. For the same compound, the pIC50 (G-401 [19]) was 7.02, the pIC50 (BT-12 [20]) was 5.09 and the pIC50 (G-401 [21]) was 5.21. The Activity (BT-12 [22]) was 34.6%, the pIC50 (G-401 [23]) was 4.87 and the CI (BT-12 [24]) was 96.1. It also gave a CI (BT-12 [25]) of 0.42.
